# The list is not random: actives were taken first. Their share in the collection is about 11%.
# S1P1 ag pot: activates or potentiates agonism at human S1P1 receptor. P21453. activation, % at 9.5 µM. AID 449. 56,000 tested, 0.57% active. S1P1 CRE-bla cells, forskolin, beta-lactamase FRET, potentiator mode; S1P1 agonist co-added at EC20, 2 nM; 100% = saturating reference agonist, 0% = basal;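 active = activation above a cutoff set at the mean activation of all tested compounds plus 3 SD, cut at about 54% in these data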;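 also: forskolin at 4 µM as EC80 and the EC20 agonist is SEW2871; 100% = SEW2871 at its EC100 plus forskolin at EC80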
# Target sequence (P21453 whole entry, looked up): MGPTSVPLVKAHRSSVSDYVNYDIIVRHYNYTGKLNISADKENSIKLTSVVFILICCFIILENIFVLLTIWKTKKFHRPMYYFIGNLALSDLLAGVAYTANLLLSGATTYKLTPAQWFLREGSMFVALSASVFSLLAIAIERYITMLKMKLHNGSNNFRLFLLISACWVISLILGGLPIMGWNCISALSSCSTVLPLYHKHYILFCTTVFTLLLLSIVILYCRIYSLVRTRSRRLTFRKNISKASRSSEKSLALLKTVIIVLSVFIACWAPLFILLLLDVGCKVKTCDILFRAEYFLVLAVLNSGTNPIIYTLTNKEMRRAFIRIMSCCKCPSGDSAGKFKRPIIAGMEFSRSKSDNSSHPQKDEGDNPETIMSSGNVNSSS
# S1P3 ag: activates the human S1P3 receptor. S1P3 NFAT-BLA reporter cells, agonism, FRET ratio; relative to 1 µM S1P, basal subtracted. activation, % at 4.5 µM. 60,000 tested, 0.1% active. Q99500;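 active = activation above the screen-wide mean plus 3 SD, cut at about 4.5% in these data, passing the limit was not always enough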
#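 Assay system: stable CHO line with human S1P3, Gα16, NFAT-BLA reporter; Detection: FRET β-lactamase substrate fluorescence, excitation 405 nm, 460/535 nm emission ratio, background-subtracted; Read-out: percent activation versus median 1 µM S1P response, basal-subtracted, per plate; Incubation: cells plated overnight, compound 4 h 37 °C, substrate 2 h RT.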
# M1 antag: antagonists of rat M1 muscarinic receptor; P08482; CHO-M1 cells, Fluo-4 calcium, ACh EC80 antagonist mode; active compounds read low; B-score at 10 µM; 64,000 tested, 3.4% active; AID 628;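 active = calcium fluorescence response, raw or row-and-column corrected B-score, differing from the plate sample mean either way at a set confidence level, mostly lower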
# M1 ag: agonists of M1 muscarinic receptor. CHO-M1 cells, Fluo-4 calcium fluorescence, agonist mode; active compounds read high. B-score at 10 µM. 64,000 tested, 3% active;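 active = fluorescence rise, raw or as B-score row- and column-corrected plate score, outside the 99.7% band of its plate's samples, either direction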
# D1 mod: allosterically modulates the human D1 dopamine receptor. HEK293 D1, CRE-luciferase, dopamine EC30 potentiation; actives deviate in either direction. B-score at 10 µM. 58,000 tested, 5.9% active. AID 641;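 active = luminescence count or its row- and column-corrected plate score outside the 99.7% band of the plate's sample wells, on either side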
# D1 PAM confirm: D1 receptor (human) allosteric modulation, confirmed; shares compounds with D1 mod; HEK293 D1 CRE-luciferase, dopamine EC30 potentiation; active compounds read high; luminescence at 10 µM; 2,200 tested, 88% active; AID 642;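 active = luminescence in either of two replicates above the same-plate mean plus 3 SD of the low-dose dopamine control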
# D1 ag no DA: activates D1 CRE-luciferase signal without dopamine present; shares compounds with D1 mod; 1,900 tested, 0.8% active; HEK293 D1 CRE-luciferase, luminescence, no dopamine; active compounds read high; luminescence at 10 µM; in the data active = luminescence above about 3900
# Isoprot counter: counter-screen for D1 modulators: isoproterenol response in HEK293 cells. HEK293 D1 CRE-luciferase, isoproterenol EC30 counter-screen; active compounds read high. shares compounds with D1 mod. 2,200 tested, 63% active. AID 647. luminescence at 10 µM;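 active = luminescence in either replicate above plate mean of wells with a partly effective reference agonist dose plus 3 SD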;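 also: isoproterenol raises cAMP through native beta-adrenoceptor Gs so signal bypasses D1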
# The depositor's hits bear a star; nt = no result shown.
SMILES,S1P1 ag pot,S1P3 ag,M1 antag,M1 ag,D1 mod,D1 PAM confirm,D1 ag no DA,Isoprot counter
CCCn1c2ccccc2c2nnc(SCC(=O)Nc3ncccn3)nc21,-31,1,-0.73,-0.053,20*,22748*,1692,7964*
CCOC(=O)c1ccccc1NC(=O)CSc1nnc(COc2ccccc2C)n1C,-6,-1,-0.52,0.63,-0.28,nt,nt,nt
Cc1ccc(NC(=O)C2(N(CC(C)C)C(=O)Cn3nnnc3N)CCCCC2)cc1,2,1,nt,nt,5.4*,5068,nt,2248
COc1ccc(Cl)cc1C(=O)CSc1nc(N)cc(N)n1,-6,0,1,-0.16,1.4,nt,nt,nt
N#Cc1ccccc1NC(=O)c1ccc(-c2ccccc2Cl)o1,-20,1,-0.15,0.21,-0.44,nt,nt,nt
c1ccc2c(c1)[nH]c1c(N3CCOCC3)ncnc12,3,0,-1,0.83,-0.5,nt,nt,nt
O=C(NC1CC2CCCC(C1)N2S(=O)(=O)c1ccccc1)c1ccccc1 (centres undefined),-6,-1,1,-0.36,nt,nt,nt,nt
CCSc1oc(-c2cccs2)nc1S(=O)(=O)c1ccccc1,-4,-1,-0.36,-0.34,15*,18740*,1592,3712*
Cc1c(-c2ccc(F)cc2)nc(N)c(C#N)c1-c1ccco1,-49,0,-0.41,-1.9,5.8*,8280*,nt,2672
CN=C1c2ccccc2CN1c1cccc(C(=O)OC)c1,1,-2,-0.55,0.96,13*,19796*,1756,3916*
Cc1ccc(C(=O)N2CCCC(c3nc4c(nnn4Cc4ccccc4)c(=O)[nH]3)C2)cc1 (centres undefined),15,-1,0.065,0.12,3.4*,9432*,nt,2664*
CCOc1nc(OCC)nc(N2CCC(C)CC2)n1,-8,0,0.3,-0.81,27*,26964*,1528,6496*
CN(C)C(=O)N1CCC(C(=O)NCc2ccc(F)cc2Cl)CC1,2,1,-0.27,1.3,3.9*,4732,1512,2396
CCS(=O)(=O)c1nc2ccccc2n1Cc1ccccc1Cl,-12,-1,-0.48,-0.22,16*,16608*,1152,3788*
O=C(CCSc1nc2ccccc2o1)N1CCOCC1,3,-1,0.17,-0.35,3.6*,7988*,1548,2532
CCCOc1ccc(N2CC(C(=O)NC(C)C)CC2=O)cc1 (centres undefined),-4,0,-0.07,-0.69,1.5,nt,nt,nt
NS(=O)(=O)c1ccc(CCNC2CC(=O)N(CCc3ccccc3)C2=O)cc1 (centres undefined),nt,-1,0.28,0.14,2.3*,4996,1548,2780
CCOC(=O)c1sc(-c2ccccc2)cc1N,-187,-1,-0.61,0.15,6.1*,12680*,1780,3160
CCc1nc2scc(-c3ccccc3)c2c(=O)n1N,nt,nt,-0.0047,-0.17,6.6*,14056*,1596,3780*
CCOc1ccc(OCc2ccc(C(=O)NCc3ccncc3)o2)cc1,11,-1,0.00096,-0.54,-0.56,nt,nt,nt
O=C(CSc1ccc2nnc(-c3ccc(Cl)cc3)n2n1)N1CCN(c2ccccc2)CC1,-17,-1,-0.029,0.52,-0.023,nt,nt,nt
CCSc1oc(-c2ccco2)nc1S(=O)(=O)c1ccc(F)cc1,nt,nt,-0.53,0.75,4.6*,11820*,1660,3012
CCOC(=O)c1c(C)c(C(=O)NCc2ccccc2OC)c(C)n1C,-39,1,-1.9,0.16,3.6*,7232*,1476,3600
Cc1ccc(C)n1-n1cnc2scc(-c3cccs3)c2c1=O,-48,0,0.13,-0.055,17*,24272*,1704,5520*
N#Cc1c(-c2ccccc2)cc(-c2ccco2)c(C#N)c1N,nt,nt,-0.0039,-1.7,2.9*,6724*,nt,2312
SMILES,S1P1 ag pot,S1P3 ag,M1 antag,M1 ag,D1 mod,D1 PAM confirm,D1 ag no DA,Isoprot counter
O=C(O)C1C2C=CC(C2)C1C(=O)Nc1ccc(C(=O)N2CCCCC2)cc1 (centres undefined),nt,-1,0.55,-0.59,0.17,nt,nt,nt
Cc1ccc(-c2cc(C(F)F)nc(NCC3CCCO3)n2)cc1 (centres undefined),nt,nt,0.62,-0.11,3.3*,14888*,nt,3624*
COCCN1CC(O)=C(c2nc3ccccc3c(=O)[nH]2)C1=N,-24,0,0,-0.91,6.8*,5256,1884,2836
CCCCOc1ccc(/C=c2\sc3ncnn3c2=O)cc1,-21,0,-0.064,-0.56,2.7*,11772*,2228,3132*
COc1ccccc1N1CCN(C(c2cc3cc(C)ccc3[nH]c2=O)c2nnnn2C2CCCC2)CC1 (centres undefined),-12,-1,1.1,-0.17,-0.048,nt,nt,nt
CC(C)C1C(C#N)=C(N)Oc2n[nH]c(-c3cccs3)c21 (centres undefined),23,-2,1.1,1.1,3.6*,8472*,1560,2672
O=C(c1ccc(Cl)c(F)c1F)N1CCCC1,-16,-1,1.7,-0.99,0.69,nt,nt,nt
CCCCc1[nH]nc2c1C1(C(=O)N(CC)c3ccccc31)C(C#N)=C(N)O2 (centres undefined),-7,0,-0.047,0.26,16*,13864*,1676,3384*
COC(=O)c1c(NS(C)(=O)=O)sc2c1CCCC2,nt,nt,0.24,-0.093,nt,nt,nt,nt
Clc1ccccc1Cn1nnc2c(NCC3CC3)ncnc21,-5,0,-0.32,-0.3,2.8*,6104*,1744,3312*
CSc1nc2ccccc2n1C(=O)Oc1ccccc1,-14,-2,0.034,0.1,9.4*,12420*,1516,4488*
CC(C)N(C(=O)COc1ccc(Br)cc1Cl)C(C)C,-18,0,-0.39,-0.44,-0.21,nt,nt,nt
CCOC(=O)c1c(-c2ccsc2)csc1N,-6,-1,-0.66,0.047,7.5*,8708*,1572,2980
CCN(CC)C(=O)c1sc(NC(=O)Cc2cccs2)c(C#N)c1C,0,0,0.32,-0.086,6.9*,11496*,1544,2856
COc1ccc(OCc2nnc(SC(C)C(=O)Nc3nccs3)n2-c2ccccc2)cc1 (centres undefined),0,-1,0.74,-0.6,-0.065,nt,nt,nt
CCN(CCCNC(=O)CN(C)S(=O)(=O)c1cccc2nsnc12)c1cccc(C)c1,2,0,-0.36,-0.27,3.5*,13504*,1728,3116
Cc1nn2c(N3CCCC3)cc(C(C)C)nc2c1-c1ccccc1,-16,0,1.1,0.19,5.3*,5624*,1528,2896
Cc1cc(C)c2cc(CN(CC3CCCO3)S(=O)(=O)c3ccc4c(c3)OCCO4)c(=O)[nH]c2c1 (centres undefined),-15,0,0.013,0.79,nt,nt,nt,nt

# Screening results deposited in PubChem by several laboratories.
